From ChEMBL document CHEMBL3808334, “Synthesis and in vitro evaluation of novel triazine analogues as anticancer agents and their interaction studies with bovine serum albumin” (Eur J Med Chem, 2016)

Experiments:
Format in all cases: functional
[1] = test system: NCI-H522; assay: Growth inhibition of human NCI-H522 cells assessed as cell growth at 10 uM incubated for 48 hrs by sulforhodamine B assay; conditions: NCI-H522, 48 h, read-out: Activity
[2] = Growth inhibition of human PC3 cells assessed as cell growth at 10 uM incubated for 48 hrs by sulforhodamine B assay; conditions: PC-3, 48 h, read-out: Activity
[3] = test system: Malme-3M; assay: Growth inhibition of human MALME-3M cells assessed as cell growth at 10^-5 M incubated for 48 hrs by sulforhodamine B assay; conditions: read-out: Activity
[4] = test system: MDA-MB-231; assay: Growth inhibition of human MDA-MB-231 cells incubated for 48 hrs by sulforhodamine B assay; conditions: MDA-MB-231, 48 h
Summary of the method: (§1)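 Cells were plated at 5,000–40,000 per well according to doubling time and preincubated 24 h at 37 °C in 5% CO2; time-zero plates were then TCA-fixed. Five concentrations (10-fold or ½-log dilutions, DMSO stock) were incubated 48 h. Cells were TCA-fixed, stained with 0.4% SRB and read at 515 nm. GI50 was taken where [(Ti−Tz)/(C−Tz)]×100 = 50.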

[5] = Growth inhibition of human RPMI8226 cells assessed as cell growth at 10^-5 M incubated for 48 hrs by sulforhodamine B assay; conditions: RPMI-8226, 48 h, read-out: Activity
[6] = test system: K562; assay: Growth inhibition of human K562 cells assessed as cell growth at 10^-8 M incubated for 48 hrs by sulforhodamine B assay; conditions: K562, 48 h, read-out: Activity
[7] = Growth inhibition of human SNB75 cells assessed as cell growth at 10^-8 M incubated for 48 hrs by sulforhodamine B assay; conditions: SNB-75, 48 h, read-out: Activity
[8] = test system: MCF7; assay: Growth inhibition of human MCF7 cells assessed as cell growth at 10^-6 M incubated for 48 hrs by sulforhodamine B assay; conditions: MCF7, 48 h, read-out: Activity
[9] = test system: NCI-H322M; assay: Growth inhibition of human NCI-H322M cells assessed as cell growth at 10 uM incubated for 48 hrs by sulforhodamine B assay; conditions: read-out: Activity
[10] = Growth inhibition of human SNB19 cells assessed as cell growth at 10 uM incubated for 48 hrs by sulforhodamine B assay; conditions: SNB-19, 48 h, read-out: Activity
[11] = test system: ACHN; assay: Growth inhibition of human ACHN cells assessed as cell growth at 10^-8 M incubated for 48 hrs by sulforhodamine B assay; conditions: read-out: Activity
Summary of the method: (§2)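 Five-dose assay: five concentrations from 10-fold or ½-log serial dilutions. Cells are plated at 5,000–40,000 per well according to doubling time, grown 24 h, then exposed 48 h at 37 °C, 5% CO₂. Fixed with cold 50% TCA (final addition) for 60 min at 4 °C and stained with 0.4% SRB in 1% acetic acid. Bound dye is solubilized in 10 mM Tris base and read at 515 nm. GI₅₀ is where [(Ti−Tz)/(C−Tz)]×100 = 50, with a time-zero plate as Tz.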

[12] = test system: NCI-H226; assay: Growth inhibition of human NCI-H226 cells assessed as cell growth at 10^-7 M incubated for 48 hrs by sulforhodamine B assay; conditions: NCI-H226, 48 h, read-out: Activity
[13] = test system: A498; assay: Growth inhibition of human A498 cells assessed as cell growth at 10^-8 M incubated for 48 hrs by sulforhodamine B assay; conditions: A498, 48 h, read-out: Activity; summary of the method: as §2
[14] = test system: NCI/ADR-RES; assay: Growth inhibition of human NCI/ADR-RES cells assessed as cell growth at 10^-6 M incubated for 48 hrs by sulforhodamine B assay; conditions: read-out: Activity
[15] = Growth inhibition of human OVCAR3 cells assessed as cell growth at 10^-6 M incubated for 48 hrs by sulforhodamine B assay; conditions: OVCAR-3, 48 h, read-out: Activity
[16] = Growth inhibition of human HL-60(TB) cells assessed as cell growth at 10^-8 M incubated for 48 hrs by sulforhodamine B assay; conditions: HL-60, 48 h, read-out: Activity
Summary of the method: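 Cells plated at 5,000–40,000/well according to doubling time and preincubated 24 h at 37 °C, 5% CO₂, with time-zero plates TCA-fixed. Drugs were kept as DMSO concentrates at 400× the top concentration and diluted in medium with 50 µg/ml gentamicin. Five 10-fold or ½-log dilutions were run for 48 h, followed by SRB staining and A515. Percent growth = (Ti−Tz)/(C−Tz)×100, or (Ti−Tz)/Tz×100 when Ti<Tz.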

[17] = test system: SK-MEL-5; assay: Growth inhibition of human SK-MEL-5 cells assessed as cell growth at 10 uM incubated for 48 hrs by sulforhodamine B assay; conditions: SK-MEL-5, 48 h, read-out: Activity
[18] = Growth inhibition of human SF539 cells assessed as cell growth at 10 uM incubated for 48 hrs by sulforhodamine B assay; conditions: SF-539, 48 h, read-out: Activity
[19] = test system: CCRF-CEM; assay: Growth inhibition of human CCRF-CEM cells assessed as cell growth at 10^-6 M incubated for 48 hrs by sulforhodamine B assay; conditions: read-out: Activity
Summary of the method: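 Leukemia line in the five-dose format: five concentrations from 10-fold or ½-log serial dilutions. Plated at 5,000–40,000 cells per well, preincubated 24 h, then compound added for 48 h at 37 °C, 5% CO₂. Sulforhodamine B absorbance read at 515 nm. Growth is computed against time-zero (Tz) and control (C) readings; GI₅₀ is where [(Ti−Tz)/(C−Tz)]×100 = 50.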

[20] = Growth inhibition of human SNB75 cells incubated for 48 hrs by sulforhodamine B assay; conditions: SNB-75, 48 h; summary of the method: as §1
[21] = Growth inhibition of human RPMI8226 cells assessed as cell growth at 10^-4 M incubated for 48 hrs by sulforhodamine B assay; conditions: RPMI-8226, 48 h, read-out: Activity
[22] = Growth inhibition of human Caki1 cells assessed as cell growth at 10^-5 M incubated for 48 hrs by sulforhodamine B assay; conditions: CAKI-1, 48 h, read-out: Activity
Summary of the method: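 Cells seeded at 5,000–40,000/well according to doubling time and preincubated 24 h at 37 °C, 5% CO2. Time-zero plates were TCA-fixed. DMSO concentrate was diluted in medium with 50 µg/ml gentamicin to give five concentrations (10-fold or ½ log steps), then exposed 48 h. Cells were TCA-fixed, stained with 0.4% SRB and read at 515 nm. Percent growth was taken against time-zero and control; GI50, TGI and LC50 derived.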

[23] = Growth inhibition of human MOLT4 cells incubated for 48 hrs by sulforhodamine B assay; conditions: MOLT-4, 48 h; summary of the method: as §1
[24] = read-out: LC50 (the source's name)
[25] = read-out: pLC50 (the source's name) (converted)

| SMILES | growth at 10 µM [1] [%] | growth at 10 µM [2] [%] | growth at 10 µM [3] [%] | GI50 ([4]; read-out: GI50) [µM] | CC50 [4, 24] [µM] | TGI ([4]; read-out: TGI) [µM] | GI50 ([4]; read-out: pGI50 (converted)) [µM] | CC50 [4, 25] [µM] | TGI ([4]; read-out: pTGI (converted)) [µM] | growth at 10 µM [5] [%] | growth at 0.01 µM [6] [%] | growth at 0.01 µM [7] [%] | growth at 1 µM [8] [%] | growth at 10 µM [9] [%] | growth at 10 µM [10] [%] | growth at 0.01 µM [11] [%] | growth at 0.1 µM [12] [%] | growth at 0.01 µM [13] [%] | growth at 1 µM [14] [%] | growth at 1 µM [15] [%] | further results |
| --- | --- | --- | --- | --- | --- | --- | --- | --- | --- | --- | --- | --- | --- | --- | --- | --- | --- | --- | --- | --- | --- |
| Fc1ccc(-c2nc(Nc3ccc(-c4nc5ccccc5[nH]4)cc3)nc(N3CCOCC3)n2)cc1 | 11.9 | 2.31 | -71 | 1.63 | > 100 | 4.76 | 1.62 | > 100 | 4.79 | -17 | 104 | 86 | 85 | 27 | 17.5 | 100 | 111 | 100 | 90 | 89 | growth at 0.01 µM [16]: 92%; growth at 10 µM [17]: -90.7%; growth at 10 µM [18]: 0.31%; growth at 1 µM [19]: 92%; GI50 ([20]; read-out: GI50): 1.8 µM; CC50 [20, 24]: > 100 µM; TGI ([20]; read-out: TGI): 10.5 µM; GI50 ([20]; read-out: pGI50 (converted)): 1.82 µM; CC50 [20, 25]: > 100 µM; TGI ([20]; read-out: pTGI (converted)): 10.5 µM; growth at 100 µM [21]: -14%; growth at 10 µM [22]: -37%; GI50 ([23]; read-out: GI50): 2.15 µM; CC50 [23, 24]: > 100 µM; TGI ([23]; read-out: TGI): 6.13 µM; GI50 ([23]; read-out: pGI50 (converted)): 2.14 µM; CC50 [23, 25]: > 100 µM; TGI ([23]; read-out: pTGI (converted)): 6.17 µM |
| c1ccc2[nH]c(-c3ccc(Nc4nc(N5CCCCC5)nc(N5CCOCC5)n4)cc3)nc2c1 | 9.25 | 12.4 | -80 | 2.5 | > 100 | 7.52 | 2.51 | > 100 | 7.59 | -19 | 103 | 75 | 87 | 35 | 10.4 | 101 | 84 | 92 | 95 | 96 | growth at 0.01 µM [16]: 98%; growth at 10 µM [17]: -90.8%; growth at 10 µM [18]: 7.95%; growth at 1 µM [19]: 100%; GI50 ([20]; read-out: GI50): 2.1 µM; CC50 [20, 24]: > 100 µM; TGI ([20]; read-out: TGI): 16.9 µM; GI50 ([20]; read-out: pGI50 (converted)): 2.09 µM; CC50 [20, 25]: > 100 µM; TGI ([20]; read-out: pTGI (converted)): 17 µM; growth at 100 µM [21]: -24%; growth at 10 µM [22]: -55%; GI50 ([23]; read-out: GI50): 2.73 µM; CC50 [23, 24]: > 100 µM; TGI ([23]; read-out: TGI): 7.89 µM; GI50 ([23]; read-out: pGI50 (converted)): 2.75 µM; CC50 [23, 25]: > 100 µM; TGI ([23]; read-out: pTGI (converted)): 7.94 µM |
